This note sets out measurements from ChEMBL document CHEMBL1255566, “Rigid analogues of the α2-adrenergic blocker atipamezole: small changes, big consequences” (J Med Chem, 2010).

The structures appear in SMILES notation.

Assay [1] addresses T1, Alpha-2A adrenergic receptor (Homo sapiens) (UniProt P08913).
T1 sequence (whole entry): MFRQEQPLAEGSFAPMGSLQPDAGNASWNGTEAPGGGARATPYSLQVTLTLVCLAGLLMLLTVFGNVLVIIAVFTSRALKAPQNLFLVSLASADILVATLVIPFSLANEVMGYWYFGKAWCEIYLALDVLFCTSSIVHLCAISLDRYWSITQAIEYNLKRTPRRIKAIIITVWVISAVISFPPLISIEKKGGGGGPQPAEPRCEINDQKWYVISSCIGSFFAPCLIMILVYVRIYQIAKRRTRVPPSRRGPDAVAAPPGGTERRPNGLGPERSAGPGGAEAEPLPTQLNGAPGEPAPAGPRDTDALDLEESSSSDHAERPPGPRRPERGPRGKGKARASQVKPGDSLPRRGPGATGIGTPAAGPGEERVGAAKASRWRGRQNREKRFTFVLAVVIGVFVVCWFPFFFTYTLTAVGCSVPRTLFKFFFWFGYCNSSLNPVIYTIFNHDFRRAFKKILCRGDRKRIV
The assay is described as follows: Antagonist activity at human adrenergic alpha2A receptor expressed in CHO cells assessed as inhibition of adrenaline-induced [35S]GTPgammaS binding after 30 mins by scintillation counting. It counts as functional, cell-based. In outline:
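Inhibition of adrenaline-stimulated [35S]GTPγS binding in CHO cells expressing human α2A receptors. Compounds were also run alone to check for any stimulation of [35S]GTPγS binding. Antagonist potency is reported as pKB, taken as the potency that inhibits 50% of adrenaline-induced binding.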
On the technique in general: GTPγS is a poorly hydrolysed GTP analogue; its binding reports G protein activation.

Assay [2] has as its target T2, Alpha-1B adrenergic receptor (Homo sapiens, UniProt P35368).
T2 sequence (P35368 whole entry): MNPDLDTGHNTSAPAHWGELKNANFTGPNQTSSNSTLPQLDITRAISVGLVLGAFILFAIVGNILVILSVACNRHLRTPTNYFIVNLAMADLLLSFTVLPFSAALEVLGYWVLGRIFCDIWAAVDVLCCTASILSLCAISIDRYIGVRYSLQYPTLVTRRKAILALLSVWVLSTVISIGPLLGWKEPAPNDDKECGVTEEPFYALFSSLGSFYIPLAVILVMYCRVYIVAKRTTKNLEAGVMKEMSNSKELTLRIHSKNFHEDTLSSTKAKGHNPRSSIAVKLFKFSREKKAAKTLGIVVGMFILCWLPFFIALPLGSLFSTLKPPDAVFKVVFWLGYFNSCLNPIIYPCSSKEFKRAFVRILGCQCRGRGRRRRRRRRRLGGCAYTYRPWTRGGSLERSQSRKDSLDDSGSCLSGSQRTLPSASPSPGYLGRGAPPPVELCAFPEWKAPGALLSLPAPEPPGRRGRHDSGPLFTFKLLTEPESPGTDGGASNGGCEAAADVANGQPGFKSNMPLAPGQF
The assay is described as follows: Displacement of [3H]-prazosin from human adrenergic alpha-1b receptor expressed in CHO cells after 120 mins by liquid scintillation counting. It counts as cell-based. The method in brief: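 Competition binding at human α1b receptors stably expressed in CHO cells. Affinity values are means ± SEM of at least two experiments, each in duplicate.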
A general note: In a radioligand displacement assay an active substance lowers the binding of a labelled ligand.

Assay [3] deals with T3, Alpha-2A adrenergic receptor (Homo sapiens, UniProt P08913).
T3 sequence (P08913 whole entry): T1 sequence (whole entry)
Briefly: Displacement of [3H]-RX821002 from human adrenergic alpha2A receptor expressed in rat C6 cells after 120 mins by liquid scintillation counting. It counts as cell-based. In outline: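 Competition binding at human α2A receptors expressed in C6 glial cells. Affinity values are means ± SEM of at least two experiments, each in duplicate.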

In assay [4] the target is T4, Alpha-2B adrenergic receptor (Homo sapiens, UniProt P18089).
T4 sequence (P18089 whole entry): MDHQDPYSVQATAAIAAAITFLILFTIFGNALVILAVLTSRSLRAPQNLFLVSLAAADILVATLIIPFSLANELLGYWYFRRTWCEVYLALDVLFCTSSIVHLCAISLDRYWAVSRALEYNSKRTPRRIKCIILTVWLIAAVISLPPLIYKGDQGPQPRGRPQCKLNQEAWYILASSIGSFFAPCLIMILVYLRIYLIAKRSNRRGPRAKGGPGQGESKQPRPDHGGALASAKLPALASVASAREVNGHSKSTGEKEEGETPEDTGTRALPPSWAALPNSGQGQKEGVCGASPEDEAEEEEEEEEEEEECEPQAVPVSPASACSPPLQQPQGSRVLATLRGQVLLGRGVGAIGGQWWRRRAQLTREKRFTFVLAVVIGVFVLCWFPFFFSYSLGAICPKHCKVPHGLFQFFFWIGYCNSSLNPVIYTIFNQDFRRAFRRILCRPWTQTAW
Briefly: Displacement of [3H]-RX821002 from human adrenergic alpha2B receptor expressed in rat C6 cells after 120 mins by liquid scintillation counting. It counts as cell-based.

Assay [5] addresses T5, Alpha-2C adrenergic receptor (Homo sapiens, UniProt P18825).
T5 sequence (P18825 whole entry): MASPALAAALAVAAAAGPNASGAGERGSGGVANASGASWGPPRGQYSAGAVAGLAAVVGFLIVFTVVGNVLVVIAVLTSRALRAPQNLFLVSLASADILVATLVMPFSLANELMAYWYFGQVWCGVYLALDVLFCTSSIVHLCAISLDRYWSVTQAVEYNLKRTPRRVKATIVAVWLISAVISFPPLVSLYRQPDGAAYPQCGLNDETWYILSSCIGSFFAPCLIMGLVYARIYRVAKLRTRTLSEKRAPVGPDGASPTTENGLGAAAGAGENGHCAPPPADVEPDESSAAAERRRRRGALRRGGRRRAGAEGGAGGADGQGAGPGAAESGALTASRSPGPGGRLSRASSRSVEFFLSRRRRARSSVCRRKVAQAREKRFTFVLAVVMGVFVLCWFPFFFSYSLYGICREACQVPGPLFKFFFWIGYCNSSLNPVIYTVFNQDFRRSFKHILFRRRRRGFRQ
The assay is described as follows: Displacement of [3H]-RX821002 from human adrenergic Alpha-2C receptor expressed in rat C6 cells after 120 mins by liquid scintillation counting. It counts as cell-based.

In assay [6] the test system is Mus musculus. Briefly: Antihypothermic activity in ip dosed NMRI mouse assessed as inhibition of guanabenz-induced hypothermia administered 5 mins before guanabenz challenge measured after 25 mins. It counts as functional. In outline:
(§1)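 Mice got the compound by intraperitoneal injection or oral gavage before guanabenz challenge, and reversal of guanabenz-induced hypothermia was scored. Five animals were tested per dose. ED50 is the dose giving an inhibitory effect in 50% of guanabenz-treated animals, with 95% confidence limits.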

Assay [7] deals with Mus musculus. Briefly: Antihypothermic activity in po dosed NMRI mouse assessed as inhibition of guanabenz-induced hypothermia administered 35 mins before guanabenz challenge measured after 25 mins. It counts as functional. The method in brief: as §1
Assay [8] has as its system Mus musculus. The assay is described as follows: Ratio of ED50 for santihypothermic activity in po dosed NMRI mouse to ED50 for antihypothermic activity in ip dosed NMRI mouse. It counts as functional. In outline: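 Guanabenz-induced hypothermia in mice, five animals per dose. ED50 (the dose inhibiting hypothermia in 50% of guanabenz-treated animals) was obtained after oral gavage and after intraperitoneal injection, and the ratio po/ip was then calculated.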

For the compound `CO[C@H]1c2ccccc2[C@H]2C[C@]21c1c[nH]cn1` (stereo in doubt; (+)-3), in assay [1], the pKb (as a rule, −log10 of the Kb, conventionally taken in molar units) was found to be 8.54.

With `CO[C@@H]1c2ccccc2[C@H]2C[C@]21c1c[nH]cn1` (relative stereo), the pKb in assay [1] was determined as 6.9.

As to `CC[C@H]1[C@@H]2c3ccccc3C[C@]12c1c[nH]cn1`, the Ki (commonly a dissociation constant, usually derived from enzyme kinetics or from competition with a known ligand) is 16.6 nM in assay [2], 0.138 nM in assay [3], 0.182 nM in assay [4] and 0.17 nM in assay [5].

Consider `c1ccc2c(c1)C[C@]1(c3c[nH]cn3)C[C@H]21` (stereo in doubt; 1) [listing 1 of 2 here], for which the Ki was 1.32 nM in assay [2], 0.0692 nM in assay [3], 0.115 nM in assay [4] and 0.178 nM in assay [5]. The ED50 (in general, the dose at which the effect has come halfway, by size or by number of responders) in the assay on Mus musculus [6] was 0.03 mg/kg; with Mus musculus [7], 0.12 mg/kg. For the same compound, in the assay with Mus musculus [8], the “Ratio ED50” value turned out to be 4.

On to `CO[C@H]1c2ccccc2[C@H]2C[C@]21c1c[nH]cn1` (stereo in doubt; (-)-3) [listing 1 of 2 here], for which, in assay [1], the negative-log Kb (pKb) was 6.44.

As to `c1ccc2c(c1)[C@H]1C[C@@]1(c1c[nH]cn1)C21CC1` (stereo in doubt; (+)-10) [listing 1 of 2 here], the Ki in assay [2] was 18.2 nM; in assay [3], 0.331 nM; in assay [4], 1.91 nM; in assay [5] it was 2.14 nM. The ED50 came to 0.08 mg/kg in the assay on Mus musculus [6] and 0.22 mg/kg in the assay on Mus musculus [7]. Moreover, the “Ratio ED50” value in the assay on Mus musculus [8] turned out to be 2.8.

`CCC1(c2cnc[nH]2)Cc2ccccc2C1` [ATIPAMEZOLE]: the Ki in assay [2] is 1950 nM; in assay [3], 1.86 nM; in assay [4] it was 2.24 nM; in assay [5] it was 4.17 nM.

Regarding `CO[C@H]1c2ccccc2[C@H]2C[C@]21c1c[nH]cn1` (stereo in doubt; (-)-3) [listing 2 of 2 here], the Ki was 1780 nM in assay [2], 55 nM in assay [3], 145 nM in assay [4] and 195 nM in assay [5].

Turning to `CO[C@@H]1c2ccccc2[C@H]2C[C@]21c1cnc[nH]1` (relative stereo), the Ki was 912 nM in assay [2], 11.7 nM in assay [3], 24 nM in assay [4] and 66.1 nM in assay [5].

As to `c1ccc2c(c1)[C@H]1C[C@@]1(c1c[nH]cn1)C21CC1` (stereo in doubt; 10) [listing 1 of 2 here], the Ki was 14.8 nM in assay [2], 0.603 nM in assay [3], 3.72 nM in assay [4] and 2.69 nM in assay [5]. In the assay on Mus musculus [6], the 50% effective dose (ED50) was found to be 0.06 mg/kg. Moreover, the “Ratio ED50” value in the assay with Mus musculus [8] came out at 3.7.

For the compound `c1ccc2c(c1)C[C@]1(c3c[nH]cn3)C[C@H]21` (stereo in doubt; 1) [listing 2 of 2 here], in assay [1], the pKb is 9.78.

Consider `CC(C)O[C@H]1c2ccccc2[C@H]2C[C@]21c1c[nH]cn1` (relative stereo), for which the pKb in assay [1] worked out at 6.88. For the same compound, the Ki in assay [2] is 316 nM; in assay [3] it was 45.7 nM; in assay [4], 11.7 nM; in assay [5], 89.1 nM.

Consider `CO[C@H]1c2ccccc2[C@H]2C[C@]21c1c[nH]cn1` (relative stereo), for which, in assay [1], the pKb was 8.28.

For the compound `CCCO[C@H]1c2ccccc2[C@H]2C[C@]21c1cnc[nH]1` (relative stereo), the Ki is 11.5 nM in assay [2], 3.98 nM in assay [3], 6.46 nM in assay [4] and 1.55 nM in assay [5].

`c1ccc2c(c1)[C@H]1C[C@@]1(c1c[nH]cn1)C21CC1` (stereo in doubt; (-)-10): the pKb in assay [1] is 7.75.

With `c1ccc2c(c1)[C@H]1C[C@@]1(c1c[nH]cn1)C21CC1` (stereo in doubt; (+)-10) [listing 2 of 2 here], the negative-log Kb (pKb) in assay [1] amounted to 8.88.

With `c1ccc2c(c1)[C@H]1C[C@@]1(c1c[nH]cn1)C21CC1` (stereo in doubt; 10) [listing 2 of 2 here], the pKb in assay [1] is 9.05.

For the compound `c1ccc2c(c1)C[C@]1(c3c[nH]cn3)C[C@H]21` (stereo in doubt; (-)-1), in assay [1], the pKb was 10.2.

On to `C[C@H]1c2ccccc2[C@H]2C[C@]21c1cnc[nH]1` (relative stereo), for which the Ki in assay [2] is 6.17 nM; in assay [3] it was 0.219 nM; in assay [4] it was 0.692 nM; in assay [5], 0.537 nM.
